We go through six compounds from ChEMBL document CHEMBL2331251, “Synthesis and biological evaluation of nucleoside analogues than contain silatrane on the basis of the structure of acyclovir (ACV) as novel inhibitors of hepatitis B virus (HBV)” (Bioorg Med Chem Lett, 2013).

pIC50: −log10 of the molar value. Calls of active or inactive are those of the source. The rule behind the calls is not given here. Bounds are passed on as bounds.

For data set [1], the system named is Hepatitis B virus. In words: Antiviral activity against Hepatitis B virus transfected in human HepG2.2.15 cells assessed as inhibition of HBeAg secretion after 6 days by ELISA. In kind it is functional, organism-based. The conditions noted are these: HepG2 2.2.15, 144 h. In a few lines:
(§1)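 HepG2.2.15 cells in DMEM with 10% FBS at 37 °C, 5% CO2, seeded at about 5 × 10⁵/well. After 24 h, compound was added at a range of concentrations, and media were replaced every 2 days for 6 days. Media were spun at 5000 rpm for 10 min, and secreted HBsAg and HBeAg were measured by ELISA. IC50 is the mean ± SD of three independent experiments.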

Data set [2] is described as follows: Cytotoxicity against human HepG2.2.15 cells assessed as reduction in number of viable cells after 3 days by MTT assay. In kind it is cell-based, HepG2 2.2.15. In outline:
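Confluent HepG2.2.15 cultures were exposed to test compounds for 3 days, with six cultures for each of two dilutions. MTT (5 g/l) was added 4 h before the end, cells were dissolved in DMSO, and OD was read at 570 nm. CC50 (50% reduction in viable cells or OD) was calculated by the Berkson logit method. Mean ± SD of three independent experiments.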

The test system of data set [3] is Hepatitis B virus. In words: Antiviral activity against Hepatitis B virus transfected in human HepG2.2.15 cells assessed as inhibition of HBsAg secretion after 6 days by ELISA. The conditions noted are these: HepG2 2.2.15, 144 h. The format is functional, organism-based. In a few lines:
as §1

For data set [4], the system named is Mus musculus. In words: Immunoregulatory activity in Hepatitis B virus infected transgenic mouse assessed as increase in cytokine IL-2 level in serum at 100 mg/kg qd for 1 month by ELISA. In kind it is functional, organism-based. Set-up: dose 100 mg/kg. In a few lines:
(§2)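 Serum IFN-γ and IL-2 were measured by ELISA in HBV transgenic mice (10 per group) after 100 mg/kg once daily for one month in 0.1% DMSO, with sera collected at day 30. Mean ± SD of 10 mice.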

The test system of data set [5] is Mus musculus. In words: Immunoregulatory activity in Hepatitis B virus infected transgenic mouse assessed as increase in cytokine IFN gamma level in serum at 100 mg/kg qd for 1 month by ELISA. Also noted: dose 100 mg/kg. The format is functional, organism-based. In outline:
as §2

Data set [6] concerns Mus musculus. Kind of data set: Immunoregulatory activity in Hepatitis B virus infected transgenic mouse assessed as increase in CD8+ population in peripheral blood at 100 mg/kg qd for 1 month by flow cytometry (reference value: 14.1 +/-1.4%). The format is functional.
Data set [7] has as its system Mus musculus. In words: Immunoregulatory activity in Hepatitis B virus infected transgenic mouse assessed as increase in cytokine IFN gamma mRNA level in liver at 100 mg/kg qd for 1 month by qPCR analysis. In kind it is functional, organism-based. Set-up: dose 100 mg/kg. In a few lines: (§3)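 Liver IFN-γ and IL-2 mRNA were measured by qPCR with mouse-specific primers, normalized to GAPDH, 40 cycles, in duplicate. HBV transgenic mice (10 per group) had been dosed at 100 mg/kg once daily for one month in 0.1% DMSO, and livers were taken at day 30. Mean ± SD of 10 mice.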

The subject of data set [8] is Mus musculus. Kind of data set: Immunoregulatory activity in Hepatitis B virus infected transgenic mouse assessed as increase in CD4+ population in peripheral blood at 100 mg/kg qd for 1 month by flow cytometry (reference value: 13.6 +/-2.7%). In kind it is functional.
Data set [9] relates to Mus musculus. Kind of data set: Immunoregulatory activity in Hepatitis B virus infected transgenic mouse assessed as increase in CD4+/CD8+ population in peripheral blood at 100 mg/kg qd for 1 month by flow cytometry (reference value: 0.9 +/-0.2%). The format is functional.
For data set [10], the system named is Mus musculus. In words: Immunoregulatory activity in Hepatitis B virus infected transgenic mouse assessed as increase in CD3+ population in peripheral blood at 100 mg/kg qd for 1 month by flow cytometry (reference value: 30.1 +/-2.9%). The format is functional.
Data set [11] has as its system Mus musculus. In words: Immunoregulatory activity in Hepatitis B virus infected transgenic mouse assessed as increase in cytokine IL-2 mRNA level in liver at 100 mg/kg qd for 1 month by qPCR analysis. In kind it is functional, organism-based. Set-up: dose 100 mg/kg. In outline:
as §3

For data set [12], the system named is Hepatitis B virus. Kind of data set: Antiviral activity against Hepatitis B virus infected in transgenic mouse assessed as decrease in serum HBeAg level at 100 mg/kg qd for 1 month by ELISA. The format is functional, organism-based. Set-up: dose 100 mg/kg. In outline: (§4)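 HBV transgenic mice (C57BL/6 background, 3.2 Kb HBV DNA, backcrossed to C57BL/6J), 8 weeks old, equal numbers of each sex, matched for serum HBsAg. Ten per group. Dosed 100 mg/kg once daily for one month in 0.1% DMSO. Groups included saline and 0.1% DMSO. Sera were taken at day 30, and HBsAg and HBeAg were measured by ELISA kit. Mean ± SD of 10 mice.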

Data set [13] deals with Hepatitis B virus. In words: Antiviral activity against Hepatitis B virus infected in transgenic mouse assessed as decrease in serum HBsAg level at 100 mg/kg qd for 1 month by ELISA. The format is functional, organism-based. Set-up: dose 100 mg/kg. In a few lines: as §4
Data set [14] has as its system Hepatitis B virus. Kind of data set: Antiviral activity against Hepatitis B virus infected in transgenic mouse assessed as decrease in viral DNA level in liver at 100 mg/kg qd for 1 month by qPCR analysis. The format is functional, organism-based. Set-up: dose 100 mg/kg. In outline: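 HBV transgenic mice, 8 weeks old, sex- and HBsAg-matched, 10 per group. Given 100 mg/kg daily for one month, solubilized with 0.1% DMSO. Livers were harvested after 30 days. HBV DNA was extracted and quantified by qPCR with a commercial HBV DNA kit, 40 cycles, normalized to GAPDH, run in duplicate. Mean ± SD of 10 mice.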

`CC1CN2CC(C)O[Si](CCCNC(=O)CCCC(=O)OCCOCn3cnc4c(=O)[nH]c(N)nc43)(OC[C@@H]2C)O1` (stereo partly specified): the pIC50 with Hepatitis B virus [1] is 3.31; with Hepatitis B virus [3] it was 3.85. Moreover, in [2], the CC50 at 72 h amounted to 732 µM.
For the compound `Nc1nc2c(ncn2COCCO)c(=O)[nH]1` [ACYCLOVIR], the result in the data set on Mus musculus [4], with Mus musculus [5], in the data set on Mus musculus [7] and in the data set with Mus musculus [11] was Active. Further, the Activity was found to be 15.1% with Mus musculus [6], 18.7% with Mus musculus [8], 1.2% with Mus musculus [9] and 31.2% in the data set on Mus musculus [10]. The pIC50 in the data set on Hepatitis B virus [1] and in the data set on Hepatitis B virus [3] was less than 3.00 each time. Further, in [2], the CC50 at 72 h is 630 µM.
Take `CC1CN2CC(C)O[Si](CCCNC(=O)CCC(=O)OCCOCn3cnc4c(=O)[nH]c(N)nc43)(O1)O[C@@H](C)C2` (stereo partly specified): the outcome in the data set on Mus musculus [4], in the data set on Mus musculus [5], in the data set on Mus musculus [7] and in the data set with Mus musculus [11] was Active. Moreover, the inhibition result in the data set on Hepatitis B virus [12], in the data set on Hepatitis B virus [13] and in the data set with Hepatitis B virus [14] was “Active” in each case. Besides, the Activity with Mus musculus [6] came to 20.6%; in the data set on Mus musculus [8], 33%; in the data set on Mus musculus [9] it was 1.6%; in the data set on Mus musculus [10], 48.3%. For the same compound, the results for the pIC50 in the data set with Hepatitis B virus [1] and in the data set on Hepatitis B virus [3] were 4.05 and 4.46, respectively. Moreover, the CC50 at 72 h in data set [2] was found to be 467 µM.
For `Nc1nc2c(ncn2COCCOC(=O)CCC(=O)NCCC[Si]23OCCN(CCO2)CCO3)c(=O)[nH]1`, the results for the pIC50 with Hepatitis B virus [1] and in the data set with Hepatitis B virus [3] were 3.90 and 4.10, respectively. For the same compound, in data set [2], the 50% cytotoxic concentration (CC50) at 72 h worked out at 485 µM.
The like results for `Nc1nc2c(ncn2COCCOC(=O)CCCC(=O)NCCC[Si]23OCCN(CCO2)CCO3)c(=O)[nH]1` were, in that order, 3.80, 4.04 and 570 µM.
Consider `Nc1ccn([C@@H]2CS[C@H](CO)O2)c(=O)n1` [LAMIVUDINE], for which the result with Mus musculus [4], in the data set with Mus musculus [5], with Mus musculus [7] and in the data set on Mus musculus [11] was Active. The Activity with Mus musculus [6] is listed as 16.7%; with Mus musculus [8], 19.3%; in the data set on Mus musculus [9] it was 1.2%; with Mus musculus [10], 34.1%. Moreover, in the data set with Hepatitis B virus [14], the inhibition result is “Active”. Further, the figures for the negative logarithm of the IC50 (pIC50) in the data set on Hepatitis B virus [1] and with Hepatitis B virus [3] were less than 3.00 and 3.39, respectively. For the same compound, the CC50 at 72 h in data set [2] is more than 1000 µM.
